Results of several laboratories.
Cell line: A549
Effect on: cell growth or viability

`COc1ccc2c(c1)C(=NNc1ncnc3cc(OC)c(OC)cc13)C(=O)N2` gave an inhibition of -10.4% (10 µM).
For `C=C(c1ccc(C(=O)O)cc1)c1cc2c(cc1C)C(C)(C)CCC2(C)C`, the EC50 was 58 µM (MTT; 72 h).
The IC80 of `COC(C)(C)CCC[C@](C)(O)[C@H]1CC[C@]2(C)[C@@H]1[C@H](O)C[C@@H]1[C@@]3(C)CC[C@H](O)C(C)(C)[C@@H]3CC[C@]12C` is reported as 35.9 µM (MTT; 72 h).
`CNS(=O)(=O)Nc1nccc(Cc2c(C)c3ccc(Oc4ncccn4)cc3oc2=O)c1F` gave a GI50 of 5.07 µM (CCK-8).
The GI50 of `COc1cccc2c1C(=O)c1c(O)c3c(c(O)c1C2=O)C[C@@](O)(C(=O)CO)C[C@@H]3O[C@H]1C[C@H](N)[C@H](O)[C@H](C)O1` is reported as 5.66 µM (MTT; 72 h).
With `COc1ccc2c(c1)C(=NNc1nnc(Cc3ccccc3)c3ccccc13)C(=O)N2` the inhibition was 13.5% (30 µM).
The viability of `COc1ccc(CCNCC(O)COc2cccc(C)c2)cc1OC` (stereo not drawn) is reported as under 50% (CCK-8; 100 µM; 72 h).
The GI50 of `COc1cccc2c1C(=O)c1c(O)c3c(c(O)c1C2=O)C[C@@](O)(C(=O)CO)C[C@@H]3O[C@H]1C[C@H](N)[C@H](O)[C@H](C)O1` is reported as under 10 µg/mL (SRB; 48 h).
For `CN1C[C@H](C(=O)N[C@]2(C)O[C@@]3(O)[C@@H]4CCCN4C(=O)[C@H](Cc4ccccc4)N3C2=O)C[C@@H]2c3cccc4[nH]cc(c34)C[C@H]21`, the EC50 was 43 µM (MTT; 72 h).
`O=C(CN1C(=O)/C(=C/c2cccc(O)c2)SC1=S)Nc1ccccc1` gave an inhibition of 14.5% (MTT; 10 µM).
`CC(C)=CCC[C@](C)(O)[C@H]1CC[C@]2(C)[C@@H]1[C@H](O)C[C@@H]1[C@@]3(C)CC[C@H](O[C@@H]4O[C@H](CO)[C@@H](O)[C@H](O)[C@H]4O[C@@H]4O[C@H](CO)[C@@H](O)[C@H](O)[C@H]4O)C(C)(C)[C@@H]3CC[C@]12C` has an IC20 of over 100 µM (MTT; 72 h).
`O=C(CN1C(=O)/C(=C/c2ccc(Cl)cc2Cl)SC1=S)Nc1ccccc1` has an inhibition of 4.43% (MTT; 10 µM).
`CC(=O)O[C@H]1C(=O)[C@@]2(C)[C@H]([C@H](OC(=O)c3ccccc3)[C@]3(O)C[C@H](OC(=O)[C@H](O)[C@@H](NC(=O)c4ccccc4)c4ccccc4)C(C)=C1C3(C)C)[C@]1(OC(C)=O)CO[C@@H]1C[C@@H]2O` has an IC50 of 0.0025 µM (SRB).
With `CC(C)c1ccc(/C=C2\SC(=S)N(CC(=O)Nc3ccccc3)C2=O)cc1` the inhibition was 22.5% (MTT; 10 µM).
For `CCN(CC)CCNC(=O)c1c(C)[nH]c(/C=C2\C(=O)Nc3ccc(F)cc32)c1C`, the inhibition was 85.7% (30 µM).
`O=C(CN1C(=O)/C(=C/C2CC2)SC1=S)Nc1ccccc1` has an inhibition of 28.9% (MTT; 10 µM).
`Cn1c(=O)c(NN=C2C(=O)Nc3ccc(F)cc32)nc2ccccc21` gave an inhibition of 53.2% (30 µM).
With `COc1cccc(NC(=O)CN2C(=O)/C(=C/C3CC3)SC2=S)c1` the inhibition was 17.2% (MTT; 10 µM).
With `COc1ccccc1OCCNCC(O)COc1cccc2[nH]c3ccccc3c12` (stereo not drawn) the viability was under 50% (CCK-8; 100 µM; 72 h).
For `O=C(CN1C(=O)/C(=C/c2ccco2)SC1=S)Nc1ccccc1`, the inhibition was 39.5% (MTT; 10 µM).
With `CC/C(=C(\c1ccccc1)c1ccc(OCCN(C)C)cc1)c1ccccc1` the EC90 was 26.1 µM (ATP luminescence; 72 h).
